Compound activity from PubChem BioAssay.
Hits are enriched below; roughly 2.2% of the tested compounds scored in any of these assays.
APP 5UTR inh – APP translation inhibition | SH-SY5Y APP 5'UTR-luciferase reporter, luminescence | inhibition, % at 2 µM | actives 0.82% (n = 190,000) | AID 1285;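 active = inhibition above a set limit, derived from the sample mean plus 3 SD, cut at about 45% in these data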
BaF3 parental – reduces parental Ba/F3 cell viability, JAK2V617F counter-screen. CellTiter-Glo ATP luminescence. inhibition, % at 5.6 µM. actives 1.1% (n = 220,000). AID 1486;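 active = inhibition above a per-campaign cutoff, the mean inhibition of all tested compounds plus 3 SD, cut at about 27% in these data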;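 note: 0% = DMSO wells and 100% = JAK Inhibitor I control wells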
IEC-6 cytotox – kills IEC-6 intestinal cells in KLF5 counter-screen; actives 0.78% (n = 290,000); IEC-6 cytotoxicity, luminescence viability; inhibition, % at 5 µM; in the data active = inhibition above about 22%;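 note: 0% = plate median of test compound wells and 100% = cytotoxic reference compound wells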
MT stabilize HCS – stabilizes microtubules in HeLa cells | HeLa tubulin immunostaining HCS, 24 h; share of cells brighter than vehicle mean+2SD | % tubulin-high responders, % at 10 µM | actives 0.83% (n = 200,000);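 active = plate Z-score above 3 for both tubulin-high and condensed-nucleus cell shares, with cell loss under 80%, at 10 µM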;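 note: anti alpha tubulin signal scored within the nucleus-defined area of each cell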
Ba/F3 V617F tox – lowers viability of Ba/F3 cells expressing EpoR and JAK2V617F; ATP luminescence; inhibition, % at 5.6 µM; actives 1.1% (n = 220,000); AID 1446;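 active = inhibition above the campaign mean plus 3 SD over all tested compounds, cut at about 24% in these data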;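 note: cytokine-independent growth of Ba/F3 cells driven by EpoR plus mutant JAK2; 0% = DMSO-treated cells and 100% = JAK inhibitor I control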
b-catenin transl – alters nuclear translocation of beta-catenin in HeLa cells; immunofluorescence imaging; nuclear translocation activity, % at 5 µM; actives 0.3% (n = 190,000); AID 1665;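 active = nuclear translocation activity above 50% at 5 µM, with a well cell count of 50 or more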;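 note: per-cell ratio of nuclear to cytoplasmic median beta-catenin stain intensity; plate controls were DMSO negative control for no effect and GSK-3 inhibitor IX positive control for full effect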
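Technique: fluorescence imaging of beta-catenin antibody stain plus DAPI / Material: human HeLa cell line / Incubation: compound treatment 24 h, 37°C, 5% CO2 / Read-out basis: % activation of per-cell nuclear versus cytoplasmic median beta-catenin signal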
* hit, by the source's call; x = no result given.

SMILES	APP 5UTR inh	BaF3 parental	IEC-6 cytotox	MT stabilize HCS	Ba/F3 V617F tox	b-catenin transl
Cn1ncc(N=Cc2ccccc2)c1C(N)=O	-2	-3	-9	2	-7	-4
Cn1nc(C(C)(C)C)cc1C(=O)NCc1cc(F)cc2c1OCOC2	x	57*	9	x	44*	1
CCCCn1c2c(c(=N)c3c1CCC3)CCC2	0	63*	5	2	73*	-10
COc1cc2c(cc1OC)C(C)N(C(=O)c1cccs1)CC2 (stereo not given)	2	7	-1	24*	1	0
O=C(/C=C\c1ccco1)Nc1nc(-c2ccccc2)cs1	x	0	-1	3	0	2
N#C/C(=N\Nc1cccc(C(F)(F)F)c1)C(=O)c1ccsc1	x	32*	16	x	18	6
C=CCN1CN(Cc2ccco2)CNC1=S	62*	3	-3	4	-3	0
CN(C)c1ccc(/C=N/n2c(C3CCCCC3)n[nH]c2=S)cc1	x	x	-1	x	x	x
COc1cccc2nc3cc(C)c(C)cc3nc12	x	29*	14	x	29*	-2
O=c1c2ccccc2nc(N/N=C/c2c(O)ccc3ccccc23)n1O	57*	74*	2	3	93*	0
CCn1c2ccccc2c2cc(NC(=O)CSc3nnc(-c4cccc(C)c4)o3)ccc21	0	1	5	13	-3	x
Cc1ccc(CNC(=O)C2CCCN(S(=O)(=O)c3ccc(-n4cnnn4)cc3)C2)cc1 (stereo not given)	x	x	-4	x	x	x
O=C(Cn1ccc([N+](=O)[O-])n1)N1CCCCCC1	9	6	2	1	3	2
NC(=O)NC(CC(=O)OCC(=O)NC(=O)NCc1ccco1)c1ccc(Cl)cc1 (stereo not given)	55*	2	0	3	-2	-2
CCn1c2ccccc2c2cc(NC(=O)c3cc(OC)cc(OC)c3)ccc21	95*	6	10	9.6*	1	11
Cc1ccccc1C(=O)N1CCN(c2ccc(NC(=O)c3ccc4c(c3)OCCO4)cc2)CC1	x	x	9	x	x	x
COc1ccc(S(=O)(=O)Nc2ccccc2-c2nnn(CC(=O)Nc3ccccc3OC)n2)cc1	-9	4	-7	14*	-2	0
O=C(NNC(=O)C(c1ccccc1)c1ccccc1)c1ccccn1	55*	4	55*	3	9	-1
CC1CC(C)CN(C(=O)COC(=O)Cc2ccc(Br)cc2)C1 (stereo not given)	x	x	-1	x	x	x
Cc1cc(SCC(=O)N/N=C/c2ccc(O)cc2O)c(C)cc1Br	49*	3	5	1	1	1
O=C(O)c1ccccc1C(=O)Nc1ccc(Oc2ccc3ccccc3c2)cc1	22	38*	14	4	46*	1
COc1cccc(N2C(=NC(=O)c3ccccc3)SC3CS(=O)(=O)CC32)c1 (stereo not given)	x	x	-2	x	x	x
CCOC(=O)C(CC)/C(C)=N\NC(=O)c1ccccc1O (stereo not given)	52*	9	-4	2	10	2
O=C(/C=C/c1ccco1)NC(=S)Nc1nc(-c2ccc(Cl)cc2)cs1	4	3	-6	12*	0	-2
Cc1ccc(-c2cc(-c3ccc(C)cc3O)[nH]n2)cc1	x	x	-9	x	x	x
SMILES	APP 5UTR inh	BaF3 parental	IEC-6 cytotox	MT stabilize HCS	Ba/F3 V617F tox	b-catenin transl
COc1ccc(CNc2ncnc3c2[nH]c2cc(OC)c(OC)cc23)cc1	x	-1	1	x	-4	0
CCOc1ccc(CCNC(=O)CS(=O)Cc2nc(-c3ccc(OC)cc3)oc2C)cc1OCC (stereo not given)	x	x	-7	x	x	x
Cc1ccc(NC(=O)CSc2nc3ccccc3c3nc4ccccc4n23)cc1	51*	3	11	33*	1	148*
CCCCOn1c(C)c(C(=O)OCC)c2c3nonc3ccc21	-18	1	2	1	-1	x
O=C(Nc1nc(-c2ccccc2)ns1)c1ccncc1	x	-3	4	x	-4	2
CCn1c2ccccc2c2cc(NC(=O)COc3ccc(OC)cc3)ccc21	3	4	5	2	-1	x
CCc1ccc(/C=C2\SC(=S)N(CCCC(=O)Nc3ccccn3)C2=O)cc1	51*	4	-4	2	-1	0
COc1cc(/C=N/n2cnc3scc(-c4cccs4)c3c2=O)cc(OC)c1OC	1	4	-5	30*	0	2
